# ChEMBL document CHEMBL3797162, “Synthesis and inhibitory evaluation of 3-linked imipramines for the exploration of the S2 site of the human serotonin transporter” (Bioorg Med Chem, 2016)
# pIC50, pKi: −log10 of the molar value.
# Experiments:
# Type in all cases: cell-based
# [1] = molecular target: Sodium-dependent serotonin transporter (Homo sapiens, UniProt P31645, I179C); experiment: Inhibition of human SERT I179C mutant expressed in HEK293 MSR cells assessed as [3H]-5-HT uptake preincubated for 30 mins followed addition of [3H]-5HT and compound for 10 mins by micro-scintillation counter
# Sequence of Sodium-dependent serotonin transporter (Homo sapiens, UniProt P31645, I179C) (P31645 whole entry I179C): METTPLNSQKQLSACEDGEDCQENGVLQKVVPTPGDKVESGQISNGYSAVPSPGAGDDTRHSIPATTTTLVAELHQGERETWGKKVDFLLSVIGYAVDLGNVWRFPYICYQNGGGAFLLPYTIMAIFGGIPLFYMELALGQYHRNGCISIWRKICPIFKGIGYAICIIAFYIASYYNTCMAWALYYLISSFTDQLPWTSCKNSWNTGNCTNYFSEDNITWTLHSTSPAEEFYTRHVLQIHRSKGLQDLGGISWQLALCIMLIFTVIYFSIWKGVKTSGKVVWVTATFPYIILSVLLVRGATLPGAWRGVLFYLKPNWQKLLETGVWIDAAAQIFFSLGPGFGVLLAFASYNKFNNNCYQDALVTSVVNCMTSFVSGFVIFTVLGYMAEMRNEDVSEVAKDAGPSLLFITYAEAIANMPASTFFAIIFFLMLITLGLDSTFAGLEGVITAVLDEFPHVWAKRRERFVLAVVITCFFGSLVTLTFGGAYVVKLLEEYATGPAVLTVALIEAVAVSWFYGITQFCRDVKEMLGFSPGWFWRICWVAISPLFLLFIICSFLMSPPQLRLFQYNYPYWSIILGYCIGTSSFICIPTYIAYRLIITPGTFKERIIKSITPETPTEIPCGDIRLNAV
# In short: (§1)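 Cells were transiently transfected (Lipofectamine 2000, 0.2 µg DNA per cm²) and used after 48–60 h. Cells were washed in PBS with Ca/Mg (pH 7.4) and preincubated 30 min with a dilution series. 50–100 nM [3H]5-HT plus inhibitor was then added for 10 min at room temperature.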
# [2] = molecular target: Sodium-dependent serotonin transporter (Homo sapiens, UniProt P31645, I172M); experiment: Inhibition of human SERT I172M mutant expressed in HEK293 MSR cells assessed as [3H]-5-HT uptake preincubated for 30 mins followed addition of [3H]-5HT and compound for 10 mins by micro-scintillation counter; in short: as §1
# Sequence of Sodium-dependent serotonin transporter (Homo sapiens, UniProt P31645, I172M) (P31645 whole entry I172M): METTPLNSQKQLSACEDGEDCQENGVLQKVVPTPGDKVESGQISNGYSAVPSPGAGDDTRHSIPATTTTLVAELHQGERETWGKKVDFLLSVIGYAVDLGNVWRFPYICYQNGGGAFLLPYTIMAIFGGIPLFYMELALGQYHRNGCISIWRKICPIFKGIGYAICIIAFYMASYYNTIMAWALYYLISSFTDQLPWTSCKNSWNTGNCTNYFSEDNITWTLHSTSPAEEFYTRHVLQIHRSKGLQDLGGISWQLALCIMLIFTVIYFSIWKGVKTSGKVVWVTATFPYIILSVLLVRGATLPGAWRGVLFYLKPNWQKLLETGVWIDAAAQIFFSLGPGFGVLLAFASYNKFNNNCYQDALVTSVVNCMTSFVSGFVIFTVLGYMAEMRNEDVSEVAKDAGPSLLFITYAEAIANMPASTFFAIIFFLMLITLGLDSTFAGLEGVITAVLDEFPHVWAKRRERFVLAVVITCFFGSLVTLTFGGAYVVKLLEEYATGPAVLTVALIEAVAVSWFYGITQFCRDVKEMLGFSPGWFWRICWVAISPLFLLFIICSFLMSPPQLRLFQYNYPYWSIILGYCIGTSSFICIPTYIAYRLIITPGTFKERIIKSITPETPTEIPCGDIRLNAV
# [3] = molecular target: Sodium-dependent serotonin transporter (Homo sapiens, UniProt P31645, W103A); experiment: Inhibition of human SERT W103A mutant expressed in HEK293 MSR cells assessed as [3H]-5-HT uptake preincubated for 30 mins followed addition of [3H]-5HT and compound for 10 mins by micro-scintillation counter; in short: as §1
# Sequence of Sodium-dependent serotonin transporter (Homo sapiens, UniProt P31645, W103A) (P31645 whole entry W103A): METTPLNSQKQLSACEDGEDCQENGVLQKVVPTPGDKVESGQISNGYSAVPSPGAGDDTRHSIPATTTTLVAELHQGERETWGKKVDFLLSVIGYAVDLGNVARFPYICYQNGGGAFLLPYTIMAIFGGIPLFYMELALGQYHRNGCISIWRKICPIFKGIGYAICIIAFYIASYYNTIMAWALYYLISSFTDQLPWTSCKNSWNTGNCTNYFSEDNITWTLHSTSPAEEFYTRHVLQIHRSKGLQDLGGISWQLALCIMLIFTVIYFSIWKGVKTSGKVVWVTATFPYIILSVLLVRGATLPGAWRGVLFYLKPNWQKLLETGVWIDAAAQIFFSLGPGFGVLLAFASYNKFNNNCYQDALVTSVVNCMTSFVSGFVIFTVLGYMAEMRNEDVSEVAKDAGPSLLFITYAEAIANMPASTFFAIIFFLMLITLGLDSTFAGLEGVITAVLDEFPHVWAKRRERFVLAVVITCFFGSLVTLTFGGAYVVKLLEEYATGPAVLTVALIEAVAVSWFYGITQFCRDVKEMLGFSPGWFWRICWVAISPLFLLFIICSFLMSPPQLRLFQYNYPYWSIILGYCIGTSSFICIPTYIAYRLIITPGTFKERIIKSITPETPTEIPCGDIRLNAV
# [4] = molecular target: Sodium-dependent serotonin transporter (Homo sapiens, UniProt P31645); experiment: Inhibition of wild-type human SERT expressed in HEK293 MSR cells assessed as [3H]-5-HT uptake preincubated for 30 mins followed addition of [3H]-5HT and compound for 10 mins by micro-scintillation counter; in short: as §1
# Sequence of Sodium-dependent serotonin transporter (Homo sapiens, UniProt P31645) (P31645 whole entry): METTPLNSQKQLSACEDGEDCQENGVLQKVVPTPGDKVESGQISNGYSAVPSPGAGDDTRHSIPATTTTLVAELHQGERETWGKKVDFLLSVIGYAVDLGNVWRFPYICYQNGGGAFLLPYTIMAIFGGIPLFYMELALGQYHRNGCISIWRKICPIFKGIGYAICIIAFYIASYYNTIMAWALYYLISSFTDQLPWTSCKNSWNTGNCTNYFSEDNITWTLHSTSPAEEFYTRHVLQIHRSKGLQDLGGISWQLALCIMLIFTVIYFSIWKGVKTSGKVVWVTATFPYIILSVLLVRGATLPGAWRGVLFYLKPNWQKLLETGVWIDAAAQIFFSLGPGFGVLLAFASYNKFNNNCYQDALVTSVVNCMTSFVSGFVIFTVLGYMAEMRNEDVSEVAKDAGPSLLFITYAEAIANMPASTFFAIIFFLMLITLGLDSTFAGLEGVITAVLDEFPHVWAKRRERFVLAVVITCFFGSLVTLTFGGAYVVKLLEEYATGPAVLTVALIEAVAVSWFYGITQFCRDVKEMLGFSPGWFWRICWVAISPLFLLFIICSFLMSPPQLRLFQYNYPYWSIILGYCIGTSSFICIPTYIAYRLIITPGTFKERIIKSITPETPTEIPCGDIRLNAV
pKi [1],pKi [2],pIC50 [3],pKi [4],Compound
6.57,5.57,6.55,6.22,CN(C)CCCN1c2ccccc2CCc2ccc(CCCOCCOc3cccc4ccccc34)cc21
6.44,5.17,6.55,6.00,CN(C)CCCN1c2ccccc2CCc2ccc(CCCOCCOCCc3cccc4ccccc34)cc21
7.57,5.62,7.40,6.66,C#Cc1ccc2c(c1)N(CCCN(C)C)c1ccccc1CC2
6.27,5.28,6.52,5.96,CN(C)CCCN1c2ccccc2CCc2ccc(C#CCOCCOCCc3cccc4ccccc34)cc21
6.30,4.72,6.25,5.70,CN(C)CCCN1c2ccccc2CCc2ccc(C#CCOCCOCCSc3cccc4ccccc34)cc21
5.55,5.00,5.39,4.96,CN(C)CCCN1c2ccccc2CCc2ccc(C#CCOCCCOCCCN3c4ccccc4CCc4ccccc43)cc21
5.80,4.80,5.80,4.89,CN(C)CCCN1c2ccccc2CCc2ccc(C#CCOCCCN3c4ccccc4CCc4ccccc43)cc21
6.19,4.96,6.08,5.23,CN(C)CCCN1c2ccccc2CCc2ccc(CCCOCCCOCCCN3c4ccccc4CCc4ccccc43)cc21
6.19,5.70,6.36,5.82,CN(C)CCCN1c2ccccc2CCc2ccc(C#CCOCCOc3ccc4ccccc4c3)cc21
6.35,5.19,6.38,5.19,CN(C)CCCN1c2ccccc2CCc2ccc(C#CCOCCOCCOc3cccc4ccccc34)cc21
5.74,5.10,5.32,5.46,CN(C)CCCN1c2ccccc2CCc2ccc(C#CCOCCOc3cccc4ccccc34)cc21
7.46,5.59,7.22,6.82,CN(C)CCCN1c2ccccc2CCc2ccc(C#CCO)cc21
6.48,4.82,6.57,5.20,CN(C)CCCN1c2ccccc2CCc2ccc(CCCOCCCN3c4ccccc4CCc4ccccc43)cc21
6.54,5.30,6.21,6.21,CN(C)CCCN1c2ccccc2CCc2ccc(CCCOCc3cccc4ccccc34)cc21
5.92,4.57,6.03,5.46,CN(C)CCCN1c2ccccc2CCc2ccc(C#CCOCCCOc3cccc4ccccc34)cc21
6.21,5.03,6.22,5.92,CN(C)CCCN1c2ccccc2CCc2ccc(CCCOCCCOc3cccc4ccccc34)cc21
6.55,5.27,6.47,6.23,CN(C)CCCN1c2ccccc2CCc2ccc(C#CCOCc3cccc4ccccc34)cc21
